Measured values published in ChEMBL document CHEMBL1156006, “Potent and cellularly active 4-aminoimidazole inhibitors of cyclin-dependent kinase 5/p25 for the treatment of Alzheimer's disease” (Bioorg Med Chem Lett, 2009).
pIC50: −log10 of the molar value.

How the values were obtained:
[1] = molecular target: T1, Cyclin-dependent kinase 5/CDK5 activator 1 (Homo sapiens, UniProt Q00535); experiment: Inhibition of CDK5/p25 by scintillation proximity assay; format: protein-complex assay
[2] = Selectivity ratio, IC50 for CDK2/cyclin E over IC50 for CDK5/p25
[3] = molecular target: T1, Cyclin-dependent kinase 5/CDK5 activator 1; experiment: Inhibition of human CDK5/p25 expressed in CHO cells after 2 hrs by whole cell assay; format: cell-based
How it was run: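 The cell line carries doxycycline-regulated CDK5, p25 and tau transgenes and was kept uninduced in doxycycline medium. Expression was induced by removing doxycycline for 24 h. Cells were then treated with compound for 2 h and lysed. Phosphorylated tau was measured in detergent-soluble extracts by AlphaLISA.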

[4] = Drug level in MDR1A/1B knockout mouse brain at 2 mg/kg, sc after 1 hr; format: ADME, organism-based; parameters: dose 2 mg/kg, route subcutaneous; details: read-out: Drug uptake
[5] = Drug level in FV/B mouse brain at 2 mg/kg, sc after 1 hr; format: ADME, organism-based; parameters: dose 2 mg/kg, route subcutaneous; details: read-out: Drug uptake
[6] = Ratio of drug level from brain to plasma in FV/B mouse at 2 mg/kg, sc after 1 hr
[7] = Plasma concentration in MDR1A/1B knockout mouse at 2 mg/kg, sc after 1 hr; format: ADME, organism-based; parameters: dose 2 mg/kg, route subcutaneous
[8] = Plasma concentration in FV/B mouse at 2 mg/kg, sc after 1 hr; format: ADME, organism-based; parameters: dose 2 mg/kg, route subcutaneous
[9] = Ratio of drug level from brain to plasma in MDR1A/1B knockout mouse at 2 mg/kg, sc after 1 hr
[10] = Selectivity ratio, IC50 for human CDK5/p25 by whole cell assay over IC50 for CDK5/p25
[11] = Inhibition of PHK at 10 uM by scintillation proximity assay
How it was run: (§1)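 Single-concentration profiling by scintillation proximity assay across a 20-kinase panel, including AMPK, GSK3b, MAPK1 and PHK. Compound was tested at 10, with ATP at the Km of each kinase.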

[12] = molecular target: Glycogen synthase kinase-3 beta (Homo sapiens) (UniProt P49841); experiment: Inhibition of GSK3-beta at 10 uM by scintillation proximity assay; how it was run: as §1
[13] = Inhibition of AMPK at 10 uM by scintillation proximity assay; how it was run: as §1
[14] = Apparent permeability from apical to basolateral side in human Caco-2 cells
[15] = Apparent permeability from basolateral to apical side in human Caco-2 cells
[16] = molecular target: Mitogen-activated protein kinase 1 (Homo sapiens) (UniProt P28482); experiment: Inhibition of MAPK1/ERK2 at 10 uM by scintillation proximity assay; how it was run: as §1
[17] = molecular target: T2, Cyclin-dependent kinase 2/cyclin A (Homo sapiens) (UniProt P24941+P20248+P78396); experiment: Inhibition of CDK2/cyclin A at 10 uM by scintillation proximity assay; format: protein-complex assay
[18] = molecular target: Dual specificity protein kinase CLK1 (Homo sapiens) (UniProt P49759); experiment: Inhibition of CLK1 at 1 uM by scintillation proximity assay
[19] = molecular target: Casein kinase I isoform delta (Homo sapiens) (UniProt P48730); experiment: Inhibition of CK1delta at 10 uM by scintillation proximity assay
[20] = molecular target: Casein kinase I isoform delta (Homo sapiens) (UniProt P48730); experiment: Inhibition of CK1delta at 1 uM by scintillation proximity assay
[21] = molecular target: Glycogen synthase kinase-3 beta (Homo sapiens) (UniProt P49841); experiment: Inhibition of GSK3-beta at 1 uM by scintillation proximity assay
[22] = molecular target: Mitogen-activated protein kinase 1 (Homo sapiens) (UniProt P28482); experiment: Inhibition of MAPK1/ERK2 at 1 uM by scintillation proximity assay
[23] = molecular target: Dual specificity protein kinase CLK1 (Homo sapiens) (UniProt P49759); experiment: Inhibition of CLK1 at 10 uM by scintillation proximity assay
[24] = molecular target: T2, Cyclin-dependent kinase 2/cyclin A (Homo sapiens); experiment: Inhibition of CDK2/cyclin A at 1 uM by scintillation proximity assay; format: protein-complex assay

T1 sequence (Q00535 whole entry): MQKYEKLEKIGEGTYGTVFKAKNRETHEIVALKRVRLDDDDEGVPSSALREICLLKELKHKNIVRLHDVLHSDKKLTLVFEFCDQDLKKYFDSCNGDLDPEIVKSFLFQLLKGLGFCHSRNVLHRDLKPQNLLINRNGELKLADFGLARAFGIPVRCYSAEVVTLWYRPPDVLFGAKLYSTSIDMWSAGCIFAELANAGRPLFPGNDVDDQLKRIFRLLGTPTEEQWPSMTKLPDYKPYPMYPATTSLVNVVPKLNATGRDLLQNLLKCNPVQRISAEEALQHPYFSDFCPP
T1 sequence (Q15078 whole entry, further chain): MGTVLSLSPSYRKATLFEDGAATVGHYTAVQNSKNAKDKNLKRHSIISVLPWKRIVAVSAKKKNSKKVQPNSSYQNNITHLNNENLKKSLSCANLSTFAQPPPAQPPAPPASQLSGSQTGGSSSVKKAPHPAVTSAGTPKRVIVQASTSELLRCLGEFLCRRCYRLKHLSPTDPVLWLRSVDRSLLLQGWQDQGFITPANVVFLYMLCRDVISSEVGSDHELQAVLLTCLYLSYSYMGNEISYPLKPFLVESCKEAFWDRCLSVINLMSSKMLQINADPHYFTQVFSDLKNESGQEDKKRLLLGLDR
Sequence of Glycogen synthase kinase-3 beta (Homo sapiens) (P49841 whole entry, looked up): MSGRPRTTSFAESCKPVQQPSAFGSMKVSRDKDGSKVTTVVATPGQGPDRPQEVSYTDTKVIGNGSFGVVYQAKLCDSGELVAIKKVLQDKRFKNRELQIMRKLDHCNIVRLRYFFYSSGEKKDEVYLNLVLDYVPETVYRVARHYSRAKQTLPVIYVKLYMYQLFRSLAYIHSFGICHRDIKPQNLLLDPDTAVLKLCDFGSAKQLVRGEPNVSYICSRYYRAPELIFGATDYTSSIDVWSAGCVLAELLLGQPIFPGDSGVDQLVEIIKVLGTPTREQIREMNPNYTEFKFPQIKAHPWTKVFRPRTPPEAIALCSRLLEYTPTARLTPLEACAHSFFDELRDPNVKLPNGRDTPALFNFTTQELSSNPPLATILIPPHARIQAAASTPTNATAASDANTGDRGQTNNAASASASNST
Sequence of Casein kinase I isoform delta (Homo sapiens) (P48730 whole entry, looked up, canonical isoform): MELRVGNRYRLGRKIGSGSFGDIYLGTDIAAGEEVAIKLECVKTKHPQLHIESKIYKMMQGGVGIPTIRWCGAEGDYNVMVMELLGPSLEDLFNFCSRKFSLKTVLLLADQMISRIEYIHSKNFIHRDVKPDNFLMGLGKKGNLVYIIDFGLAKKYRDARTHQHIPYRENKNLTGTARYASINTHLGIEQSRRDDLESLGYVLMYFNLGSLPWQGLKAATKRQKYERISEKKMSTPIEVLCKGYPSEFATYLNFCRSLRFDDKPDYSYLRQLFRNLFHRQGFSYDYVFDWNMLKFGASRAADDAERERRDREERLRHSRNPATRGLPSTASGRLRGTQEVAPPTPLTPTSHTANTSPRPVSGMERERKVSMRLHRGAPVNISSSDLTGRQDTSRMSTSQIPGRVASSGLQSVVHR
Sequence of Mitogen-activated protein kinase 1 (Homo sapiens) (P28482 whole entry): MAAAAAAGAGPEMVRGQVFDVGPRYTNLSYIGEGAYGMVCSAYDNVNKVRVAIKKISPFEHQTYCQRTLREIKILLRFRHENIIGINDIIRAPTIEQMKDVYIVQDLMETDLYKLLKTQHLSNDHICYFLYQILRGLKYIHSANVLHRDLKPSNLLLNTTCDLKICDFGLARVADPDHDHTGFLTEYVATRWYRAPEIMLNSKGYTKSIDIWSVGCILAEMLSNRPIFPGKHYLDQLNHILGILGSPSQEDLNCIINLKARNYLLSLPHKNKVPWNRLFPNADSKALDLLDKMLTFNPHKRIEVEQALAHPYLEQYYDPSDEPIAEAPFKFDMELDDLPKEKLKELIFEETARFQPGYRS
Sequence of Dual specificity protein kinase CLK1 (Homo sapiens) (P49759 whole entry, looked up, canonical isoform): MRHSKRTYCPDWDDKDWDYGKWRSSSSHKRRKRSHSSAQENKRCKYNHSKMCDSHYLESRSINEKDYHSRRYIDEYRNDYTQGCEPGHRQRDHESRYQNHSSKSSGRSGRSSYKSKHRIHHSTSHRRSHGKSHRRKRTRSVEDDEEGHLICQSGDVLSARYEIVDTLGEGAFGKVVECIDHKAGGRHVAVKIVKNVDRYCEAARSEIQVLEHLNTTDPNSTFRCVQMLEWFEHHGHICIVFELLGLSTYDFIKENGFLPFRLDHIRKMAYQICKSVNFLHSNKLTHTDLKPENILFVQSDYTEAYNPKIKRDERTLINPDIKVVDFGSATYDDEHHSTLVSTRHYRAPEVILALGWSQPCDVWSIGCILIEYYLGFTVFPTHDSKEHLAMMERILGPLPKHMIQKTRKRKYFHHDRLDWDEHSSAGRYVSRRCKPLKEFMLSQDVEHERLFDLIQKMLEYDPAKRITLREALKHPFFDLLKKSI

Row | SMILES | pIC50 [1] | Ratio IC50 [2] | other results
1 | CC(=O)N(C)[C@H]1C[C@@H](n2cnc(NC(=O)Cc3cccc4ccccc34)c2)C1 | 6.97 | 15 | –
2 | O=C(Cc1ccccc1)Nc1cn(C2CCC2)cn1 | 6.30 | – | –
3 | COc1ccc(CC(=O)Nc2cn(C(C)C)cn2)cc1 | 6.37 | – | –
4 | O=C(Cc1cccc2ccccc12)Nc1cn([C@H]2C[C@@H](NC(=O)c3cccnc3)C2)cn1 | 7.34 | 15 | pIC50 [3]: < 4.52
5 | COc1ccc(CC(=O)Nc2cn([C@H]3C[C@@H](NS(C)(=O)=O)C3)cn2)cc1 | 6.75 | 6 | –
6 | Cc1cccc(C(=O)N[C@H]2C[C@@H](n3cnc(NC(=O)Cc4cccc5ccccc45)c3)C2)n1 | 8.22 | – | concentration at 1 h [4]: 383 ng/g; concentration at 1 h [5]: 34 ng/g; Kp at 1 h [6]: 0.12; concentration at 1 h [7]: 336 ng/mL; concentration at 1 h [8]: 280 ng/mL; Kp at 1 h [9]: 1.1; pIC50 [3]: 6.64
7 | O=C(Cc1cccc2ccccc12)Nc1cn([C@H]2C[C@@H](NC(=O)c3cccc(Cl)n3)C2)cn1 | 8.22 | 34 | Ratio IC50 [10]: 100; pIC50 [3]: 6.17
8 | O=C(Cc1cccc2ccccc12)Nc1cn(C2CCC2)cn1 | 7.34 | – | –
9 | COc1ccc(CC(=O)Nc2cn([C@H]3C[C@@H](O)C3)cn2)cc1 | 7.02 | 0.7 | –
10 | NC(=O)[C@H]1C[C@@H](n2cnc(NC(=O)Cc3cccc4ccccc34)c2)C1 | 6.41 | 2 | –
11 | COc1ccc(CC(=O)Nc2cn([C@H]3C[C@@H](C(=O)OC)C3)cn2)cc1 | 6.84 | 0.7 | –
12 | COc1ccc(CC(=O)Nc2cn(C3CC3)cn2)cc1 | 6.09 | – | –
13 | COc1ccc(CC(=O)Nc2cn(C)cn2)cc1 | < 5.00 | – | –
14 | COc1ccc(CC(=O)Nc2cn(C3CCC3)cn2)cc1 | 6.84 | – | inhibition [11]: 32%; inhibition [12]: 34%; inhibition [13]: 48%
15 | COc1ccc(CC(=O)Nc2cn(C3CCCC3)cn2)cc1 | 6.81 | – | –
16 | COc1ccc(CC(=O)Nc2cn([C@H]3C[C@H](O)C3)cn2)cc1 | 5.96 | 0.7 | –
17 | CC(=O)N[C@H]1C[C@@H](n2cnc(NC(=O)Cc3cccc4ccccc34)c2)C1 | 8.10 | 17 | Papp A→B [14]: 1.5 ×10⁻⁶ cm/s; Papp B→A [15]: 17.5 ×10⁻⁶ cm/s; pIC50 [3]: < 4.52
18 | O=C(Cc1cccc2ccccc12)Nc1cn([C@H]2C[C@@H](NC(=O)c3ccncc3)C2)cn1 | 7.55 | 11 | –
19 | COc1ccc(CC(=O)Nc2cn(C3CCCCC3)cn2)cc1 | 6.13 | – | –
20 | O=C(Cc1cccc2ccccc12)Nc1cn([C@H]2C[C@@H](NC(=O)c3ccccn3)C2)cn1 | 7.85 | 20 | Papp A→B [14]: 26 ×10⁻⁶ cm/s; Papp B→A [15]: 21 ×10⁻⁶ cm/s; pIC50 [3]: 5.89
21 | O=C(Cc1ccccc1)Nc1ncc(C2CCC2)s1 | 7.19 | 1.5 | –
22 | COc1ccc(CC(=O)Nc2cn([C@H]3C[C@@H](NC(C)=O)C3)cn2)cc1 | 8.05 | 7 | inhibition [16]: 89%; inhibition [17]: 101%; inhibition [18]: 55%; inhibition [19]: 39%; inhibition [20]: 7%; inhibition [12]: 100%; inhibition [21]: 94%; inhibition [22]: 47%; inhibition [23]: 92%; inhibition [24]: 94%
23 | COc1ccc(CC(=O)Nc2cn([C@H]3C[C@H](C(=O)OC)C3)cn2)cc1 | 5.36 | 0.2 | –
24 | COc1ccc(CC(=O)Nc2cn(Cc3ccccc3)cn2)cc1 | 5.06 | – | –
